# In ChEMBL document CHEMBL1131107 (J Med Chem, 1998):
# Experiments:
# [1] = target: T1, Protein farnesyltransferase (Rattus norvegicus, UniProt Q02293+Q04631); assay: Inhibition of Farnesyltransferase from rat brain
# NIH3T3 [2] = assay: Inhibition of Ras processing in Hras-transformed NIH3T3 cells.
# [3] = target: T1, Protein farnesyltransferase; assay: Inhibition of Farnesyltransferase in competitive manner with respect to FPP (farnesyl diphosphate) at 0.6 uM FPP and 0.36 uM Ras peptide; type: protein-complex assay
# How it was run: (§1)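 FTase IC50 (nM) measured at varied substrate levels to test competition: FPP 0.6 or 6.0 μM and Ras C-terminal peptide 0.36 or 3.6 μM. Competition with FPP was judged from the shift in IC50 as FPP and peptide concentrations changed.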
# [4] = target: T1, Protein farnesyltransferase; assay: Inhibition of Farnesyltransferase in competitive manner with respect to FPP (farnesyl diphosphate) at 0.6 uM FPP and 3.6 uM Ras peptide.; type: protein-complex assay; how it was run: as §1
# [5] = target: T1, Protein farnesyltransferase; assay: Inhibition of FTase in competitive manner with respect to FPP (farnesyl diphosphate) at 6.0 uM FPP and 0.36 uM Ras peptide.; type: protein-complex assay; how it was run: as §1
# NIH3T3 [6] = assay: Inhibition of Ras processing in Hras-transformed NIH3T3 cells at 15 uM
# NIH3T3 (Mus musculus) = assay: Inhibition of Ras processing in Hras transformed NIH3T3 cells.
Compound,IC50 [1],IC50 (NIH3T3 [2]),further results
CC(C(C/C=C/c1nc2ccccc2o1)c1ccc(Cl)cc1)N(Cc1ccc2ccccc2c1)C(=O)CC(CC(=O)O)C(=O)O (centres undefined),0.028 µM,,
CC(C(Cc1ccc(Cl)cc1)c1ccc(Cl)cc1)N(C)C(=O)CC(CC(=O)O)C(=O)O (centres undefined),> 10 µM,,
C[C@@H]([C@H](C/C=C/c1nc2ccccc2o1)c1ccc2c(c1)OCO2)N(Cc1ccc2ccccc2c1)C(=O)[C@@H]1OC(C(=O)O)(C(=O)O)O[C@H]1C(=O)O,0.0039 µM,1.2 µM,
C[C@H]([C@@H](C/C=C/c1nc2ccccc2o1)c1ccc2c(c1)OCO2)N(Cc1ccc2ccccc2c1)C(=O)[C@@H]1OC(C(=O)O)(C(=O)O)O[C@@H]1C(=O)O,0.006 µM,8.8 µM,
C[C@@H]([C@H](C/C=C/c1nc2ccccc2o1)c1ccc2c(c1)OCO2)N(Cc1ccc2ccccc2c1)C(=O)[C@H]1OC(C(=O)[O-])(C(=O)[O-])O[C@@H]1C(=O)[O-].[Na+].[Na+].[Na+],0.0072 µM,,Inhibition (NIH3T3 [6]): 42%
"CC(C(C/C=C/c1nc2ccccc2o1)c1ccc2c(c1)OCO2)N(Cc1ccc2ccccc2c1)C(=O)C1OC(C(=O)O)(C(=O)O)O[C@H]1C(=O)O (single isomer, unassigned)",0.008 µM,,IC50 (NIH3T3 (Mus musculus)): 17 µM

# Continued, in another order:
IC50 [1],Compound,IC50 (NIH3T3 [2]),further results
0.023 µM,CC(C(C/C=C/c1nc2ccccc2o1)c1ccc2c(c1)OCO2)N(Cc1ccc2ccccc2c1)C(=O)CC(CC(=O)O)C(=O)O (centres undefined),,
0.005 µM,C[C@@H]([C@H](C/C=C/c1nc2ccccc2o1)c1ccc2c(c1)OCO2)N(Cc1ccc2ccccc2c1)C(=O)[C@@H]1OC(C(=O)O)(C(=O)O)O[C@@H]1C(=O)O,4.3 µM,IC50 [3]: 0.0056 µM; IC50 [4]: 0.0072 µM; IC50 [5]: 0.045 µM
0.051 µM,CC(C(C/C=C/c1ccc2ccccc2c1)c1ccc(Cl)cc1)N(Cc1ccc2ccccc2c1)C(=O)CC(CC(=O)O)C(=O)O (centres undefined),,
0.0039 µM,C[C@@H]([C@H](C/C=C/c1nc2ccccc2o1)c1ccc2c(c1)OCO2)N(Cc1ccc2ccccc2c1)C(=O)[C@H]1OC(C(=O)O)(C(=O)O)O[C@H]1C(=O)O,10 µM,
